According to ChEMBL document CHEMBL1153097, “Synthesis and biological evaluation of a novel series of pyrazole chalcones as anti-inflammatory, antioxidant and antimicrobial agents” (Bioorg Med Chem, 2009):
Active and inactive are the calls of the source. The rule behind the calls is not given here.

Legend:
[1] = test system: Radical scavenging activity; test: Antioxidant activity assessed as DPPH radical scavenging activity; type: functional; parameters: concentration or dose not given beside the values
Bacillus subtilis = test: Antimicrobial activity against Bacillus subtilis MTCC 1789 at 100 ug/ml after 24 hrs by agar diffusion method; type: functional; conditions: MTCC 1789, 24 h, read-out: IZ
Summary of the method: (§1)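 Agar diffusion on Mueller Hinton agar. Plates were seeded with 0.1 mL of bacterial suspension at 10⁵ cfu/mL in 0.85% sterile saline. Duplicate plates were incubated 24 h at 37 °C, and the zone of inhibition was measured in mm.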

Aspergillus niger = test: Antimicrobial activity against Aspergillus niger MTCC 1781 at 250 ug/ml after 48 hrs by agar diffusion method; type: functional; conditions: MTCC 1781, 48 h, read-out: IZ
Summary of the method: (§2)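 Agar diffusion on Sabouraud's dextrose agar. Plates were spread with 0.1 mL of fungal spore suspension in sterile distilled water, adjusted to 10⁶ cfu/mL. Duplicate plates were incubated 48 h at 28 °C, and the zone of inhibition was measured in mm.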

Trichoderma viride = test: Antimicrobial activity against Trichoderma viride MTCC 167 at 250 ug/ml after 48 hrs by agar diffusion method; type: functional; conditions: MTCC 167, 48 h, read-out: IZ; summary of the method: as §2
Aspergillus flavus = test: Antimicrobial activity against Aspergillus flavus MTCC 2501 at 250 ug/ml after 48 hrs by agar diffusion method; type: functional; conditions: MTCC 2501, 48 h, read-out: IZ; summary of the method: as §2
THP-1 [2] = test: Antiinflammatory activity in human THP1 cells assessed as inhibition of LPS-induced TNFalpha release at 10 uM after 24 hrs by ELISA; type: functional; conditions: THP-1, 24 h
Summary of the method: (§3)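 PMA-differentiated THP-1 cells in RPMI 1640 with 10% FBS, penicillin and streptomycin. Test compound in 0.5% DMSO added 30 min at 37 °C before E. coli 0127:B8 LPS, then further incubation at 37 °C. Supernatant TNF-α and IL-6 measured by ELISA. Percent inhibition calculated against control.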

THP-1 [3] = test: Antiinflammatory activity in human THP1 cells assessed as inhibition of LPS-induced IL6 release at 10 uM after 24 hrs by ELISA; type: functional; conditions: THP-1, 24 h; summary of the method: as §3
THP-1 [4] = test: Cytotoxicity against human THP1 cells assessed as CCK8 […] at 10 uM after 24 hrs […]; type: cell-based; conditions: thp-1, 24 h
Summary of the method: (§4)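 Cytotoxicity was read with CCK-8 in the same wells as the cytokine assay. PMA-differentiated THP-1 cells were exposed to compound in 0.5% DMSO for 30 min at 37 °C, then stimulated with LPS and incubated further at 37 °C.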

Escherichia coli = test: Antimicrobial activity against Escherichia coli MTCC 1650 at 100 ug/ml after 24 hrs by agar diffusion method; type: functional; conditions: MTCC 1650, 24 h, read-out: IZ; summary of the method: as §1
Staphylococcus aureus [5] = test: Antimicrobial activity against Staphylococcus aureus MTCC 96 at 100 ug/ml after 24 hrs by agar diffusion method; type: functional; conditions: MTCC 96, 24 h, read-out: IZ; summary of the method: as §1
Klebsiella pneumoniae [6] = test: Antimicrobial activity against Klebsiella pneumoniae NCIM 2957 at 100 ug/ml after 24 hrs by agar diffusion method; type: functional; summary of the method: as §1
Proteus vulgaris [7] = test: Antimicrobial activity against Proteus vulgaris MTCC 1771 at 100 ug/ml after 24 hrs by agar diffusion method; type: functional; conditions: MTCC 1771, 24 h, read-out: IZ; summary of the method: as §1
THP-1 [8] = test: Antiinflammatory activity in human THP1 cells assessed as inhibition of LPS-induced TNFalpha release at 1 uM/mL after 24 hrs by ELISA; type: functional; conditions: THP-1, 24 h; summary of the method: as §3
THP-1 [9] = test: Antiinflammatory activity in human THP1 cells assessed as inhibition of LPS-induced IL6 release at 1 uM/mL after 24 hrs by ELISA; type: functional; conditions: THP-1, 24 h; summary of the method: as §3
[10] = Cytotoxicity against human THP1 cells assessed as CCK8 […] at 1 uM/mL after 24 hrs […]; type: cell-based; conditions: THP-1 cells; summary of the method: as §4
Klebsiella pneumoniae [11] = test: Antimicrobial activity against Klebsiella pneumoniae NCIM 2957 at 10 ug/ml after 24 hrs by agar diffusion method; type: functional; conditions: NCIM 2957, 24 h, read-out: IZ; summary of the method: as §1
Proteus vulgaris [12] = test: Antimicrobial activity against Proteus vulgaris MTCC 1771 at 10 ug/ml after 24 hrs by agar diffusion method; type: functional; conditions: MTCC 1771, 24 h, read-out: IZ; summary of the method: as §1
Staphylococcus aureus [13] = test: Antimicrobial activity against Staphylococcus aureus MTCC 96 at 10 ug/ml after 24 hrs by agar diffusion method; type: functional; conditions: MTCC 96, 24 h, read-out: IZ
Summary of the method: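 Mueller Hinton agar seeded with 0.1 mL of bacterial suspension in sterile 0.85% saline at 10⁵ cfu/mL. Duplicate plates incubated 24 h at 37 ± 0.5 °C. Activity read as zone of inhibition in mm.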

| SMILES | Activity [1] [%] | zone of inhibition at 100 µg/mL (Bacillus subtilis) [mm] | zone of inhibition at 250 µg/mL (Aspergillus niger) [mm] | zone of inhibition at 250 µg/mL (Trichoderma viride) [mm] | zone of inhibition at 250 µg/mL (Aspergillus flavus) [mm] | inhibition at 10 µM (THP-1 [2]) [%] | inhibition at 10 µM (THP-1 [3]) [%] | Activity (THP-1 [4]) [%] | zone of inhibition at 100 µg/mL (Escherichia coli) [mm] | zone of inhibition at 100 µg/mL (Staphylococcus aureus [5]) [mm] | inhibition zone (IZ) (Klebsiella pneumoniae [6]) | zone of inhibition at 100 µg/mL (Proteus vulgaris [7]) [mm] | zone of inhibition at 100 µg/mL (Klebsiella pneumoniae [6]; NCIM 2957, 24 h, read-out: IZ) [mm] | inhibition at 1 µM (THP-1 [8]) [%] | inhibition at 1 µM (THP-1 [9]) [%] | inhibition at 24 h, 1 µM [10] [%] | zone of inhibition at 10 µg/mL (Klebsiella pneumoniae [11]) [mm] | zone of inhibition at 10 µg/mL (Proteus vulgaris [12]) [mm] | zone of inhibition at 10 µg/mL (Staphylococcus aureus [13]) [mm] |
| --- | --- | --- | --- | --- | --- | --- | --- | --- | --- | --- | --- | --- | --- | --- | --- | --- | --- | --- | --- |
| COc1ccc(O)c(C(C)(C)C)c1.COc1ccc(O)cc1C(C)(C)C | 66.8 | – | – | – | – | – | – | – | – | – | – | – | – | – | – | – | – | – | – |
| COc1ccc(C(=O)/C=C/c2cn(-c3ccccc3)nc2-c2ccccc2)c(OC)c1 | 31.8 | 10 | 12 | 14 | 15 | 0 | 64.7 | 0 | 10 | 8 | – | – | – | – | – | – | – | – | – |
| COc1ccc(-c2nn(-c3ccccc3)cc2/C=C/C(=O)c2ccc(OC)cc2OC)cc1 | 34.6 | 10 | 15 | 16 | 14 | 0 | 38.2 | 0 | 8 | 11 | Active | 7 | – | – | – | – | – | – | – |
| COc1ccc(C(=O)/C=C/c2cn(-c3ccccc3)nc2-c2cccc(Cl)c2)c(OC)c1 | 29.7 | 8 | 9 | 11 | 10 | 0 | 67.5 | 0 | 9 | 6 | Active | 8 | – | – | – | – | – | – | – |
| COc1ccc(C(=O)/C=C/c2cn(-c3ccccc3)nc2-c2ccc(C)cc2)c(OC)c1 | 13.5 | 8 | 14 | 15 | 12 | 0 | 0 | 0 | 11 | 9 | – | – | 12 | – | – | – | – | – | – |
| C[C@@H]1C[C@H]2[C@@H]3CCC4=CC(=O)C=C[C@]4(C)[C@@]3(F)[C@@H](O)C[C@]2(C)[C@@]1(O)C(=O)CO [DEXAMETHASONE] | – | – | – | – | – | – | – | – | – | – | – | – | – | 69 | 90 | 0 | – | – | – |
| CN(C)[C@@H]1C(O)=C(C(N)=O)C(=O)[C@@]2(O)C(O)=C3C(=O)c4c(O)cccc4[C@@](C)(O)[C@H]3C[C@@H]12 [TETRACYCLINE] | – | – | – | – | – | – | – | – | – | – | – | – | – | – | – | – | 32 | 20 | 17 |
